Legend:
Mus musculus [1] = test: Toxicity in ip dosed Swiss-Webster albino mouse; format: organism-based; conditions: in vivo
Heart [2] = test: Antiarrhythmic activity in Hartley guinea pig atria assessed as change in spontaneous rate at 73.4 uM/l after 5 mins; format: functional, Cavia porcellus
Summary of the method: (§1)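 Spontaneously beating isolated atria held under initial tension; bath fluid changed every 10 min; stabilised about 1 h. Maximum driving rate found with 1-ms square pulses at 50% above threshold voltage, 10 s every 30 s; the frequency just before failure of following is the MDR. Control is the mean of two determinations. Spontaneous rate recorded by tachograph. Values are % change from control at peak response, generally 5–30 min.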

[3] = Dissociation constant, pKa of the compound in 0.01 M potassium hydrogen phthalate; format: physicochemical
Summary of the method: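 pKa by potentiometric titration with 0.01 M potassium hydrogen phthalate in a thermostated vessel, stirred, under nitrogen bubbling, using glass and calomel electrodes. pKa is the mean pH at half-neutralization from four titrations. Endpoints were taken from parallel tangents on either side of the inflection.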

Homo sapiens [4] = species on record: Homo sapiens; test: Drug absorption in buccal cavity in human at pH 5.50 after 5 mins by UV spectrometry; format: ADME, organism-based; conditions: in vivo, other, pH 5.5, 5 min
Summary of the method: (§2)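 3 mg compound in 25 ml buffer (0.1 M phosphate pH 5.50 or 7.50; tetraborate pH 9.30) swished in the mouth for 5 min, expelled, and combined with a 10 ml water rinse. Made up to 50 ml; aliquot basified to pH 10 and ether-extracted, then back-extracted into 0.1 N HCl. UV absorbance read at λmax against Beer's law plots; the unrecovered fraction is taken as % absorbed. One to three subjects.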

Homo sapiens [5] = species on record: Homo sapiens; test: Drug absorption in buccal cavity in human at pH 9.3 after 5 mins by UV spectrometry; format: ADME, organism-based; conditions: in vivo, other, pH 9.3, 5 min; summary of the method: as §2
[6] = Therapeutic index, ratio of LD50 for toxicity to ED50 for antiarrhythmic activity in ip dosed Swiss-Webster albino mouse; format: organism-based, Heart; conditions: in vivo, read-out: Ratio LD50/ED50
Heart [7] = test: Antiarrhythmic activity in Hartley guinea pig atria assessed as change in maximum driving rate at 73.4 uM/l after 5 mins; format: functional, Cavia porcellus; summary of the method: as §1
Homo sapiens [8] = species on record: Homo sapiens; test: Drug absorption in buccal cavity in human at pH 7.50 after 5 mins by UV spectrometry; format: ADME, organism-based; conditions: in vivo, other, pH 7.5, 5 min; summary of the method: as §2
Mus musculus [9] = test: Antiarrhythmic activity in ip dosed Swiss-Webster albino mouse assessed as prevention of chloroform-induced ventricular fibrillation; format: functional, Heart
Heart [10] = test: Antiarrhythmic activity in Hartley guinea pig atria assessed as change in maximum driving rate at 66.1 uM/l after 5 mins; format: functional, Cavia porcellus; summary of the method: as §1
Heart [11] = test: Antiarrhythmic activity in Hartley guinea pig atria assessed as change in spontaneous rate at 66.1 uM/l after 5 mins; format: functional, Cavia porcellus; summary of the method: as §1
Heart [12] = test: Antiarrhythmic activity in Hartley guinea pig atria assessed as change in maximum driving rate at 60.2 uM/l after 5 mins; format: functional, Cavia porcellus; summary of the method: as §1
Heart [13] = test: Antiarrhythmic activity in Hartley guinea pig atria assessed as change in spontaneous rate at 60.2 uM/l after 5 mins; format: functional, Cavia porcellus; summary of the method: as §1
Heart [14] = test: Antiarrhythmic activity in Hartley guinea pig atria assessed as change in maximum driving rate at 55.2 uM/l after 5 mins; format: functional, Cavia porcellus; summary of the method: as §1
Heart [15] = test: Antiarrhythmic activity in Hartley guinea pig atria assessed as change in spontaneous rate at 55.2 uM/l after 5 mins; format: functional, Cavia porcellus; summary of the method: as §1
Heart [16] = test: Antiarrhythmic activity in Hartley guinea pig atria assessed as change in spontaneous rate at 65.2 uM/l after 5 mins; format: functional, Cavia porcellus; summary of the method: as §1
Heart [17] = test: Antiarrhythmic activity in Hartley guinea pig atria assessed as change in maximum driving rate at 65.2 uM/l after 5 mins; format: functional, Cavia porcellus; summary of the method: as §1
Heart [18] = test: Antiarrhythmic activity in Hartley guinea pig atria assessed as change in spontaneous rate at 58.6 uM/l after 5 mins; format: functional, Cavia porcellus; summary of the method: as §1
Heart [19] = test: Antiarrhythmic activity in Hartley guinea pig atria assessed as change in maximum driving rate at 58.6 uM/l after 5 mins; format: functional, Cavia porcellus; summary of the method: as §1
Heart [20] = test: Antiarrhythmic activity in Hartley guinea pig atria assessed as change in maximum driving rate at 55.0 uM/l after 5 mins; format: functional, Cavia porcellus; summary of the method: as §1
Heart [21] = test: Antiarrhythmic activity in Hartley guinea pig atria assessed as change in spontaneous rate at 55.0 uM/l after 5 mins; format: functional, Cavia porcellus; summary of the method: as §1
Homo sapiens [22] = test: Toxicity in human assessed as numbness at 5 x 10' -5 M administered topically to buccal cavity measured up to 15 to 20 mins; format: organism-based; conditions: in vivo, topical_or_ocular, 50 µM
Heart [23] = test: Antiarrhythmic activity in Hartley guinea pig atria assessed as change in spontaneous rate at 65.0 uM/l after 5 mins; format: functional, Cavia porcellus; summary of the method: as §1
Heart [24] = test: Antiarrhythmic activity in Hartley guinea pig atria assessed as change in spontaneous rate at 32.5 uM/l after 5 mins; format: functional, Cavia porcellus; summary of the method: as §1
Heart [25] = test: Antiarrhythmic activity in Hartley guinea pig atria assessed as reversible decrease in maximum driving rate compound treated for 5 mins measured up to 2 hrs post washout; format: functional, tissue-based; conditions: Cavia porcellus
Summary of the method: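 After compound exposure the bath was washed out. Two MDR determinations were made every 15 min for up to 2 h to follow reversibility and recovery toward control. Bath fluid was changed every 10 min.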

Heart [26] = test: Antiarrhythmic activity in Hartley guinea pig atria assessed as change in maximum driving rate at 32.5 uM/l after 5 mins; format: functional, Cavia porcellus; summary of the method: as §1
Heart [27] = test: Antiarrhythmic activity in Hartley guinea pig atria assessed as change in maximum driving rate at 65.0 uM/l after 5 mins; format: functional, Cavia porcellus; summary of the method: as §1
Heart [28] = test: Antiarrhythmic activity in Hartley guinea pig atria assessed as change in maximum driving rate at 15.4 uM/l after 5 mins; format: functional, Cavia porcellus; summary of the method: as §1
Heart [29] = test: Antiarrhythmic activity in Hartley guinea pig atria assessed as change in maximum driving rate at 61.6 uM/l after 5 mins; format: functional, Cavia porcellus; summary of the method: as §1
Heart [30] = test: Antiarrhythmic activity in Hartley guinea pig atria assessed as change in maximum driving rate at 30.8 uM/l after 5 mins; format: functional, Cavia porcellus; summary of the method: as §1
Heart [31] = test: Antiarrhythmic activity in Hartley guinea pig atria assessed as change in spontaneous rate at 61.6 uM/l after 5 mins; format: functional, Cavia porcellus; summary of the method: as §1
Heart [32] = test: Antiarrhythmic activity in Hartley guinea pig atria assessed as change in spontaneous rate at 15.4 uM/l after 5 mins; format: functional, Cavia porcellus; summary of the method: as §1
Heart [33] = test: Antiarrhythmic activity in Hartley guinea pig atria assessed as change in spontaneous rate at 30.8 uM/l after 5 mins; format: functional, Cavia porcellus; summary of the method: as §1

Row | Compound | LD50 (Mus musculus [1]) | pKa [3] | Drug absorption (Homo sapiens [4]) [%] | Drug absorption (Homo sapiens [5]) [%] | selectivity ratio [6] | Drug absorption (Homo sapiens [8]) [%] | ED50 (Mus musculus [9]) [µmol/kg] | also measured
1 | CN1CC[C@H]2CCC[C@@H](NC(=O)c3ccccc3)[C@H]2C1 (mixture of isomers) | 1430 | 9.18 | 9.3 | 40.6 | 5.9 | 16 | 242 | Activity (Heart [2]): -7.2%; Activity (Heart [7]): -15.1%
2 | CN1CC[C@H]2CCC[C@@H](NC(=O)c3ccccc3)[C@@H]2C1 (mixture of isomers) | 1450 | 8.99 | 11.1 | 42.9 | 5.9 | 15.9 | 246 | Activity (Heart [2]): -19.3%; Activity (Heart [7]): -17.6%
3 | COc1ccccc1C(=O)N[C@@H]1CCC[C@@H]2CCN(C)C[C@@H]21 (mixture of isomers) | 847 | 9.11 | 1.2 | 35.1 | 7.3 | 5.3 | 116 | Activity (Heart [10]): -23.2%; Activity (Heart [11]): -25.5%
4 | COc1ccccc1C(=O)N[C@@H]1CCC[C@@H]2CCN(C)C[C@H]21 (mixture of isomers) | 761 | 8.81 | 5.2 | 41.2 | 4.3 | 12.8 | 175 | Activity (Heart [10]): -19.8%; Activity (Heart [11]): -25%
5 | COc1ccc(C(=O)N[C@@H]2CCC[C@@H]3CCN(C)C[C@@H]32)cc1 (mixture of isomers) | 1560 | 9.19 | 4.7 | 30.6 | 5.8 | 7 | 268 | Activity (Heart [10]): -15.1%; Activity (Heart [11]): -44.2%
6 | COc1ccc(C(=O)N[C@@H]2CCC[C@@H]3CCN(C)C[C@H]32)cc1 (mixture of isomers) | 1490 | – | 7.4 | 34.3 | 7.6 | 9 | 195 | Activity (Heart [10]): -19.8%; Activity (Heart [11]): -21.5%
7 | COc1ccc(C(=O)N[C@@H]2CCC[C@@H]3CCN(C)C[C@@H]32)cc1OC (mixture of isomers) | 1770 | – | 7 | 17.6 | 8.9 | 10.4 | 199 | Activity (Heart [12]): -9.71%; Activity (Heart [13]): -16.9%
8 | COc1ccc(C(=O)N[C@@H]2CCC[C@@H]3CCN(C)C[C@H]32)cc1OC (mixture of isomers) | 1600 | 8.89 | 16.8 | 27.1 | 9.8 | 18.9 | 164 | Activity (Heart [12]): -13.8%; Activity (Heart [13]): -20.2%
9 | COc1cc(C(=O)N[C@@H]2CCC[C@@H]3CCN(C)C[C@@H]32)cc(OC)c1OC (mixture of isomers) | 1170 | 9.02 | 8.1 | 23.8 | 7.3 | 14.2 | 160 | Activity (Heart [14]): -7%; Activity (Heart [15]): -9.8%
10 | CN1CC[C@H]2CCC[C@@H](NC(=O)c3ccc(Cl)cc3)[C@H]2C1 (mixture of isomers) | 909 | – | 6.7 | 43.2 | 4.4 | 9.3 | 209 | Activity (Heart [16]): -13.1%; Activity (Heart [17]): -28.5%
11 | CN1CC[C@H]2CCC[C@@H](NC(=O)c3ccc(Cl)cc3)[C@@H]2C1 (mixture of isomers) | 952 | 8.83 | 8.2 | 54.4 | 4.8 | 12.4 | 200 | Activity (Heart [16]): -57.4%; Activity (Heart [17]): -20%
12 | CN1CC[C@H]2CCC[C@@H](NC(=O)c3ccc(Cl)c(Cl)c3)[C@H]2C1 (mixture of isomers) | 712 | 9.05 | 20.1 | 60.6 | 9.7 | 25.1 | 73 | Activity (Heart [18]): -21.7%; Activity (Heart [19]): -34.1%
13 | COc1cc(C(=O)O[C@@H]2CCC[C@@H]3CCN(C)C[C@@H]32)cc(OC)c1OC (mixture of isomers) | 421 | 8.91 | 21.2 | 70.7 | 2.6 | 38.2 | 162 | Activity (Heart [20]): -32.3%; Activity (Heart [21]): -53.2%; Activity (Homo sapiens [22]): Toxic
14 | CN1CC[C@H]2CCC[C@@H](OC(=O)c3ccc(Cl)cc3)[C@H]2C1 (mixture of isomers) | 1200 | 8.9 | 13.7 | 86.5 | 4.7 | 43.7 | 257 | Activity (Heart [23]): -52.3%; Activity (Homo sapiens [22]): Toxic; Activity (Heart [24]): -48.6%; Activity (Heart [25]): Dose-dependent effect; Activity (Heart [26]): -32.2%; Activity (Heart [27]): -53.3%
15 | CN1CC[C@H]2CCC[C@@H](OC(=O)c3ccc(Cl)cc3)[C@@H]2C1 (mixture of isomers) | 757 | 8.75 | 17.4 | 84.7 | 5.2 | 42.7 | 146 | Activity (Heart [23]): -60.5%; Activity (Homo sapiens [22]): Toxic; Activity (Heart [27]): -55.8%
16 | CN1CC[C@H]2CCC[C@@H](NS(=O)(=O)c3ccccc3)[C@H]2C1 (mixture of isomers) | 1460 | 9.17 | 14.9 | 30.4 | 5.2 | 17.7 | 282 | –
17 | CN1CC[C@H]2CCC[C@@H](NS(=O)(=O)c3ccccc3)[C@@H]2C1 (mixture of isomers) | 1113 | 8.87 | 11.9 | 37.1 | 3.3 | 20.4 | 347 | –
18 | C=C[C@H]1C[N@@]2CC[C@H]1C[C@@H]2[C@@H](O)c1ccnc2ccc(OC)cc12 [QUINIDINE] | 533 uM/L | – | – | – | – | – | – | –
19 | C=C[C@H]1CN2CC[C@H]1C[C@@H]2[C@@H](O)c1ccnc2ccc(OC)cc12 [QUINIDINE] | – | – | – | – | – | – | 160 | Activity (Heart [28]): -13.3%; Activity (Heart [29]): -36.3%; Activity (Heart [30]): -22.8%; Activity (Heart [31]): -36.1%; Activity (Heart [32]): -18.8%; Activity (Heart [33]): -28.6%; Activity (Heart [25]): Dose-dependent effect

From ChEMBL document CHEMBL3272033, “Physicochemical and pharmacological studies of some 8-substituted decahydroisoquinolines” (J Med Chem, 1976)
